In the library only some 3.5% were active in any assay of this set; here they are far more common.
RGS4 block: human RGS4 inhibition; AID 463165; B-score at 10 µM; hit rate 0.45% among 310,000; HEK293 M3R/RGS4 inducible, Fluo-4 calcium flux; active compounds read high; triggered by carbachol at its EC20;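 active means B-score, a plate-corrected calcium signal, over three deviations above library mean, with baseline fluorescence within five deviations of library mean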;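 further: RGS4 expression induced by doxycycline in cells with stable M3 receptor; B-score is computed from the integrated fluorescence ratio over baseline after carbachol; higher B-score means a larger calcium signal and so more RGS4 inhibition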
Target sequence (P49798 whole entry, looked up): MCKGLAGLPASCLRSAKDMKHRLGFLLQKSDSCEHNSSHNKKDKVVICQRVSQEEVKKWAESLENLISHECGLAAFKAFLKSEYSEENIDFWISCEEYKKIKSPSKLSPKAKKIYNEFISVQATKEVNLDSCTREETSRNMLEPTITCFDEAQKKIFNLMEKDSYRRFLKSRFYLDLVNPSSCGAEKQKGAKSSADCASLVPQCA
RGS4 pot: RGS4 potentiation or activation; HEK293 M3R/inducible RGS4, carbachol calcium flux Fluo4; active compounds read low; B-score at 10 µM; hit rate 0.92% among 310,000; AID 463111;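 active means B-score of the integrated calcium signal more than 4 SD below the library mean, with starting fluorescence not abnormally high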;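 further: negative B-score means reduced calcium response which marks RGS4 activation or potentiation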
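Assay system: Inducible-RGS4 HEK293 cells carrying M3 receptor | Schedule: Compound preincubation 20 min at room temperature before agonist | Signal: Kinetic calcium fluorescence imaging with Fluo4-AM dye, 2 µM | Read-out basis: B score from integrated fluorescence ratio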
MrgX1 allo act: allosterically activates human MrgX1 receptor signaling | MrgX1-HEK293, Fluo-4 calcium flux, FDSS; active compounds read high | hit rate 0.63% among 310,000 | AID 588675 | Q96LB2 | B-score at 10 µM;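 active means plate-corrected calcium response at least 3 library SD above typical, normal starting fluorescence, not activating the receptor alone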;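 further: compound read alongside a low EC10 to EC30 dose of BAM8-22 agonist; peak minus trough fluorescence over baseline measured at the second addition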
Target sequence (Q96LB2 whole entry, looked up): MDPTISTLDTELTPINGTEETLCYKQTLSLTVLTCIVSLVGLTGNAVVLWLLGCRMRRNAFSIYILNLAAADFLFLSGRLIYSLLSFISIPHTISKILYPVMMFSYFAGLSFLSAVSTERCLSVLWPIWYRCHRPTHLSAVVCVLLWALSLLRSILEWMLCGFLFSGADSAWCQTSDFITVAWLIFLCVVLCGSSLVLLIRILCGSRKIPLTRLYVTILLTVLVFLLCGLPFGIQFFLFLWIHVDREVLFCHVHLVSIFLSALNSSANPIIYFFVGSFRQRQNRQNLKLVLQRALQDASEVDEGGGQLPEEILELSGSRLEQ
MrgX1 ag: human MrgX1 receptor agonism, primary screen; MrgX1-HEK293 cells, Fluo-4 calcium fluorescence, agonist mode; active compounds read high; B-score at 10 µM; hit rate 0.44% among 310,000; AID 588627;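 active means calcium response B-score plate-corrected fluorescence ratio at least 3 library SD, with starting fluorescence B-score inside 5 SD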
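Assay system: stable human MrgX1 HEK293 cell line. Quantity: 15,000 cells per well. Schedule: cells plated overnight, dye loaded 0.5 h 37 °C, 0.5 h room temperature. Detection: Fluo-4 NW calcium-flux fluorescence, kinetic read. Read-out basis: peak-minus-minimum fluorescence over baseline, converted to B scores. Control set: positive and negative control wells on each plate.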
MrgX1 antag: blocks BAM8-22 activation of human MrgX1 receptor; B-score at 10 µM; MRGX1-HEK293 calcium flux, Fluo-4, BAM8-22 antagonism; active compounds read low; Q96LB2; hit rate 1.3% among 310,000; AID 588676;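 active means calcium-response B-score plate-corrected more than 3 library SD below zero, starting fluorescence within 5 deviations, no agonist response on first addition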;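 further: peak minus trough fluorescence over baseline after final BAM8-22 challenge near maximal dose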
Each line names hits and unclear results; the compound was inactive in the other large screens; ! = not active in a repeat.

O=[N+]([O-])c1cc([N+](=O)[O-])c(Oc2c(Cl)cccc2Cl)cc1NN1CCCCC1	none
O=C(CSc1nc2ccccc2o1)N1CCCC1	none
CCCCCNCc1ccc(Cl)cc1	none
Cc1cccc(CSCc2ccc(C(=O)O)o2)c1	none
O=[N+]([O-])c1ccc(NC(=S)NCCc2ccc(F)cc2)cc1	MrgX1 ag 30
C#CCOCCOCCOCCNc1nc(N2CCN(C(=O)CCCCCCCCCCNC(=O)Cn3cc(CCCCCN)nn3)CC2)nc(N2CCN(C(=O)CCCCCCCCCCNC(=O)[C@H]([C@@H](C)CC)n3cc(CCCCN=C(N)N)nn3)CC2)n1	MrgX1 ag 116 (no result: RGS4 block, RGS4 pot)
Cc1ccc(NC(=O)CNC(=O)c2ccc(Br)o2)nc1	none
CCOC(=O)Cc1csc(NC(=O)c2ccc(Br)s2)n1	MrgX1 ag 31
CC(=O)NC(Cc1cccc(C)c1)C(=O)NC1CCN(c2ncccc2[N+](=O)[O-])CC1 (stereo not given)	MrgX1 antag -4.7
O=C1/C(=C/c2cccc(F)c2)SC(=S)N1NS(=O)(=O)c1ccccc1	none
c1ccc(COc2ccc(OCCCCN3CCCCC3)cc2)cc1	RGS4 pot -10.3
Cc1nn(-c2ccccc2)c(C)c1NC(=O)COC(=O)c1cc(Br)ccc1O	RGS4 pot -7.2
Cc1cc(C)c(C)c(S(=O)(=O)N2CCC(C(=O)OCC(=O)N3c4ccccc4NC(=O)C3(C)C)CC2)c1C	RGS4 pot -7
CCOc1ccccc1NC1=C(Cl)C(=O)N(c2ccc(OC)cc2)C1=O	MrgX1 allo act 7.9
CCCN(CCC)C1=N/C(=C\c2ccco2)C(=O)N1c1ccccc1	MrgX1 allo act 6.89
O=C(CSc1ccc(-c2ccc(F)cc2)nn1)N1CCCc2ccccc21	RGS4 pot -7.4
CCOC(=O)CC(NC(=O)Cn1nnc(-c2ccccc2Cl)n1)c1ccc(OC)cc1 (stereo not given)	none
N#C/C(=C\c1ccc([N+](=O)[O-])o1)c1nc2ccccc2[nH]1	MrgX1 antag -4.51
Cc1nc(C)c(-c2csc(Nc3cccc(O)c3)n2)s1	none
CCOc1ccc2oc(C(=O)NCC(C)(C)CN(C)C)c(C)c2c1	none
CCc1ccc(C2C(C#N)=C(N)C(C#N)(C#N)C3=CCC(C(C)(C)C)CC32)cc1 (stereo not given)	MrgX1 antag -5.8
O=C1/C(=C/c2ccc(Br)cc2)Oc2cc(O)ccc21	MrgX1 antag -9.74
CC(C)(C)OC(=O)N1CCC[C@H]1c1nnc(SCc2cccc(Cl)c2)o1	none
O=C(Nc1cccc(Cl)c1)C1C2CCC3C(CCC21)C3(Cl)Cl (stereo not given)	RGS4 pot -7.5
CCCCNC(=O)[C@H]1N2C(=O)c3c(ccc(OC)c3OC)C2SC1(C)C (stereo not given in full)	none
COc1ccc(NC(=O)c2ccccc2N2C(=O)C3C4C=CC(C5CC45)C3C2=O)c(OC)c1 (stereo not given)	none
CCOC(=O)CN(Cc1sccc1C)C(=O)Nc1ccc(OCC)cc1	none
CC(=O)c1cccc(Oc2cc(NN3CCCCC3)c([N+](=O)[O-])cc2[N+](=O)[O-])c1	RGS4 pot -7.29
COc1ccc(-c2n(CC(=O)OC3CC(C)CCC3C(C)C)c3ccccc3[n+]2C)cc1 (stereo not given)	RGS4 pot -7.3 (no result: MrgX1 allo act, MrgX1 ag, MrgX1 antag)
Cc1ccc(-n2nc3c(=O)n(CC(=O)NC(C)CCc4ccccc4)nc(C)c3c2C)cc1 (stereo not given)	none
Cc1nn(Cc2ccccc2)c(Cl)c1/C=C/C(=O)OC(C)C(=O)N1CCCC1 (stereo not given)	MrgX1 antag -5.95
CC(CCc1ccccc1)NC(=O)COc1cc(F)ccc1[N+](=O)[O-] (stereo not given)	MrgX1 allo act 8.3
Cc1ccc(C(=O)Nc2cc(C)c(OCC(=O)N3CCOCC3)c(C)c2)cc1	none
CCOC(=O)c1c(S(=O)(=O)NCC(=O)NCc2ccc(C)cc2)c(C)n(C)c1C	none
C=CCN1C(=O)CSc2ccc(C(=O)NCc3cccs3)cc21	none
COc1ccc(NC(=O)CSc2nnc(NC(=O)c3ccccc3C(=O)O)s2)cc1	none
C=C(C)CSc1nc2sc3c(c2c(=O)n1-c1ccccc1)CCN(C)C3	RGS4 pot -7.46
COc1cc(/C=C2\SC(=S)N(NS(=O)(=O)c3ccccc3)C2=O)cc(OC)c1OC	none
Cc1ccc(/C=C2/Sc3ccccc3N(CC(=O)NCCCOC(C)C)C2=O)cc1	MrgX1 antag -4.8
CC(=O)Nc1sc(N/N=C/c2ccccc2)nc1-c1ccc(C)cc1	none
Cc1cccc(C(=O)OCC(=O)Nc2c(C)nn(-c3ccccc3)c2C)c1O	none
O=C(c1ccccc1)N1CCN(c2ncccn2)CC1	none
CC1(C)N=C(N)N=C(N)N1c1ccccc1	none
CC1(C)CC(=O)C=C(NCc2ccccc2)C1	none
O=C(Nc1nc2ccccc2s1)C1CCN(S(=O)(=O)c2cc([N+](=O)[O-])ccc2Cl)CC1	MrgX1 antag -5.3
O=[N+]([O-])/C=C/c1cc2ccccc2[nH]1	MrgX1 ag 41
CC1CCN(C(=O)CCNC(=O)Cn2cnc3sc4c(c3c2=O)CCCC4)CC1	none
COc1ccc2nc(N)sc2c1	none
Cc1cc(C(=O)Nc2ccccc2C(=O)O)ccc1NC(=O)COc1cccc(C)c1C	none
O=C1N/C(=C\c2ccc(N3CCOCC3)c(F)c2)C(=O)N1Cc1ccccc1	MrgX1 antag -8.6
COc1cc(/C=C2/SC(=S)N(CC3CCCO3)C2=O)ccc1O (stereo not given)	MrgX1 antag -8.6
Cc1cccc(NC2=C(NCCO)C(=O)c3ccccc3C2=O)c1	MrgX1 antag -5.5
COCc1c(C#N)c(NCCc2ccccc2)nc(C)c1[N+](=O)[O-]	MrgX1 antag -6.3
CCC(=O)OC1(C)C(=O)C=C2C=C(CCCCNC(=O)OC(C)(C)C)OC=C2C1=O (stereo not given)	none
CCC1CCCCN1S(=O)(=O)c1ccc(C(=O)Nc2nnc(-c3cccs3)o2)cc1 (stereo not given)	MrgX1 ag 65.2 (no result: RGS4 block, RGS4 pot)
CCOC(=O)N1CCN(C(=O)c2ccc3c(c2)NC(=O)/C(=C\c2cccc(C)c2)S3)CC1	none
CCN1C(=O)CC2(C[N+]3(C)CCC2CC3)C1=O (stereo not given)	RGS4 pot -7.2
Cc1ccc(/C=C2\SC(=S)N(NS(=O)(=O)c3ccc(C)cc3)C2=O)cc1	RGS4 pot -8.2
COc1ccc(/C=C2/C(=O)N(c3ccccc3)N=C2C)cc1	none
COc1cc(C(=O)OCCNC(=O)c2ccncc2)cc(OC)c1OC	none
CCn1nc(NS(=O)(=O)c2ccccc2[N+](=O)[O-])c2cc3ccc(C)cc3nc21	MrgX1 allo act 9.2
OC1(c2cccs2)CN(c2ccc(Cl)cc2)C2=[N+]1CCCS2 (stereo not given)	MrgX1 ag 28
CN1CCN(CCCNC(=O)c2ccc(/C=C3/Sc4ccccc4N(Cc4cccc(Cl)c4)C3=O)cc2)CC1	RGS4 pot -7.7 (no result: MrgX1 allo act, MrgX1 ag, MrgX1 antag)

Screens deposited in PubChem BioAssay by Johns Hopkins Ion Channel Center.
